Results on 53 compounds are retold here after ChEMBL document CHEMBL3259545, “Novel pyrrolobenzoxaboroles: design, synthesis, and biological evaluation against Trypanosoma brucei” (Eur J Med Chem, 2014).

In brackets after ≈: the same amount, converted by molar mass. Some results are limits rather than exact numbers.

One experiment concerns L929. Description: Cytotoxicity against mouse L929 cells assessed as cell viability after 72 hrs by alamar blue assay. The class given is cell-based. To be noted: L929, 72 h. In outline: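 L929 mouse fibroblasts grown in DMEM with 10% FBS and 1% penicillin/streptomycin, kept sub-confluent. Seeded from a 1 × 10⁴/mL suspension, attached overnight, then medium renewed and DMSO-diluted compounds added. Incubated 72 h at 37 °C, 5% CO₂. Resazurin added for another 3–4 h, fluorescence read at ex 544/em 590 nm.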
(In general: Alamar Blue is a resazurin reagent that responds to reducing activity.)

Experiment [1] relates to Trypanosoma brucei brucei. Description: Antitrypanosomal activity against Trypanosoma brucei brucei 427 after 72 hrs by alamar blue assay. The class given is functional, organism-based. To be noted: Trypanosoma brucei, 427, 72 h. The gist of the method:
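Bloodstream T. b. brucei 427 kept in log phase in HMI-9 with 10% FBS, 10% Serum Plus and penicillin/streptomycin, subcultured every 2–3 days. Final density 1.0 × 10⁵/mL with 0.4% DMSO, exposed to serially diluted compounds for 72 h at 37 °C, 5% CO₂. Resazurin added for another 2–4 h, fluorescence read at ex 544/em 590 nm. IC50 from sigmoidal fits of triplicate points.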

What is called IC50 is the point on the concentration scale where inhibition reaches its midpoint. Take `O=C(Cc1ccccc1)c1ccn(-c2ccc3c(c2)B(O)OC3)c1`: the IC50 was more than 10 µg/mL with L929 and 0.29 µg/mL (≈ 0.914 µM) in experiment [1].

For `CCCC(=O)c1ccn(-c2ccc3c(c2)B(O)OC3)c1`, the half-inhibitory concentration (IC50) is more than 10 µg/mL in the experiment on L929 and 0.11 µg/mL (≈ 0.409 µM) in experiment [1].

For the compound `O=C(c1ccccc1)c1ccn(-c2ccc3c(c2)C(O)OC3)c1` (stereo unspecified), the figures for the IC50 (with L929; in experiment [1]) were 8.18 µg/mL (≈ 26.8 µM) and more than 5 µg/mL, respectively.

In the case of `CC(=O)OCc1ccc(C(=O)c2ccn(-c3ccc4c(c3)B(O)OC4)c2)cc1`, the IC50 in the experiment with L929 turned out to be 10 µg/mL (≈ 26.7 µM); in experiment [1], 0.03 µg/mL (≈ 0.08 µM).

On to `COc1ccc(C(=O)c2ccn(-c3ccc4c(c3)B(O)OC4)c2)cc1`, for which the results for the IC50 (in the experiment on L929; in experiment [1]) were more than 10 µg/mL and 0.11 µg/mL (≈ 0.33 µM), respectively.

With `OB1OCc2ccc(-n3cccc3)cc21`, the IC50 in the experiment on L929 is more than 10 µg/mL; in experiment [1], 1.98 µg/mL (≈ 9.95 µM).

For `O=C(c1ccc(Cl)cc1Cl)c1cccn1-c1ccc2c(c1)B(O)OC2`, the IC50 with L929 is more than 10 µg/mL; in experiment [1], 1.43 µg/mL (≈ 3.84 µM).

For the compound `OB1OCc2ccc(-n3cccc3Sc3ccc(Cl)cc3)cc21`, the figures for the IC50 (in the experiment on L929; in experiment [1]) were more than 10 µg/mL and 1.16 µg/mL (≈ 3.4 µM), respectively.

`OB1OCc2ccc(-n3cc(Sc4ccc(Cl)c(Cl)c4)c4ccccc43)cc21`: the values for the IC50 (in the experiment with L929; in experiment [1]) were more than 10 µg/mL and more than 5 µg/mL, respectively.

Turning to `O=C(c1ccccc1)c1cccn1-c1ccc2c(c1)B(O)OC2`, the IC50 in the experiment with L929 is more than 10 µg/mL; in experiment [1], 0.34 µg/mL (≈ 1.12 µM).

`O=C(c1ccc(F)cc1)c1ccn(-c2ccc3c(c2)B(O)OC3)c1`: the IC50 in the experiment with L929 was more than 10 µg/mL; in experiment [1], 0.16 µg/mL (≈ 0.498 µM).

As for `COc1ccccc1C(=O)c1ccn(-c2ccc3c(c2)B(O)OC3)c1`, the IC50 in the experiment on L929 was more than 10 µg/mL; in experiment [1], 0.17 µg/mL (≈ 0.51 µM).

For `O=[N+]([O-])c1ccc(Sc2cn(-c3ccc4c(c3)B(O)OC4)c3ccccc23)cc1`, the IC50 in the experiment with L929 was more than 10 µg/mL; in experiment [1], more than 5 µg/mL.

Consider `O=C(c1ccn(-c2ccc3c(c2)B(O)OC3)c1)c1ccc(Cl)cc1Cl`, for which the IC50 is more than 10 µg/mL in the experiment on L929 and 1.12 µg/mL (≈ 3.01 µM) in experiment [1].

As for `O=C(NCc1ccccc1)c1cccn1-c1ccc2c(c1)B(O)OC2`, the IC50 with L929 is more than 10 µg/mL; in experiment [1], 0.8 µg/mL (≈ 2.41 µM).

Turning to `CC(=O)c1cccn1-c1ccc2c(c1)B(O)OC2`, the figures for the IC50 (with L929; in experiment [1]) were more than 10 µg/mL and 0.69 µg/mL (≈ 2.86 µM), respectively.

In the case of `O=C(c1cccc(Cl)c1)c1ccn(-c2ccc3c(c2)B(O)OC3)c1`, the IC50 in the experiment with L929 was more than 10 µg/mL; in experiment [1], 0.35 µg/mL (≈ 1.04 µM).

With `OB1OCc2ccc(-n3cccc3Sc3ccc(Cl)c(Cl)c3)cc21`, the IC50 is more than 10 µg/mL in the experiment on L929 and more than 5 µg/mL in experiment [1].

Regarding `O=C(NC1CCCCC1)c1cccn1-c1ccc2c(c1)B(O)OC2`, the IC50 is more than 10 µg/mL in the experiment with L929 and 2.85 µg/mL (≈ 8.79 µM) in experiment [1].

Consider `COc1ccc([S+]([O-])c2cn(-c3ccc4c(c3)B(O)OC4)c3ccccc23)cc1` (stereo unspecified), for which the IC50 is more than 10 µg/mL in the experiment on L929 and 1.56 µg/mL (≈ 3.87 µM) in experiment [1].

As to `OB1OCc2ccc(-n3cc(Sc4ccccc4O)c4ccccc43)cc21`, the IC50 was more than 10 µg/mL with L929 and more than 5 µg/mL in experiment [1].

Consider `O=C(c1ccc(Cl)cc1)c1ccn(-c2ccc3c(c2)B(O)OC3)c1`, for which the IC50 in the experiment with L929 was more than 10 µg/mL; in experiment [1], 0.21 µg/mL (≈ 0.622 µM).

Take `O=C(c1ccc(CO)cc1)c1ccn(-c2ccc3c(c2)B(O)OC3)c1`: the IC50 with L929 worked out at 9.31 µg/mL (≈ 27.9 µM); in experiment [1], 0.04 µg/mL (≈ 0.12 µM).

For `COc1ccc(Sc2cn(-c3ccc4c(c3)B(O)OC4)c3ccccc23)cc1`, the IC50 in the experiment on L929 was more than 10 µg/mL; in experiment [1] it was more than 5 µg/mL.

Consider `O=C(NCCc1ccccc1)c1cccn1-c1ccc2c(c1)B(O)OC2`, for which the figures for the IC50 (in the experiment on L929; in experiment [1]) were more than 10 µg/mL and 0.68 µg/mL (≈ 1.96 µM), respectively.

For `CNC(=O)c1cccn1-c1ccc2c(c1)B(O)OC2`, the IC50 with L929 was more than 10 µg/mL; in experiment [1] it was 0.86 µg/mL (≈ 3.36 µM).

On to `OB1OCc2ccc(-n3cc(Sc4cccc(Cl)c4)c4ccccc43)cc21`, for which the figures for the IC50 (in the experiment with L929; in experiment [1]) were more than 10 µg/mL and more than 5 µg/mL, respectively.

For `O=C(c1ccn(-c2ccc3c(c2)B(O)OC3)c1)c1cccs1`, the IC50 with L929 was more than 10 µg/mL; in experiment [1], 0.08 µg/mL (≈ 0.259 µM).

Turning to `OB1OCc2ccc(-n3ccc(Cc4ccccc4)c3)cc21`, the figures for the IC50 (in the experiment with L929; in experiment [1]) were more than 10 µg/mL and 2.17 µg/mL (≈ 7.5 µM), respectively.

For `OB1OCc2ccc(-n3cc(Sc4ccc5ccccc5c4)c4ccccc43)cc21`, the IC50 in the experiment with L929 is more than 10 µg/mL; in experiment [1] it was more than 5 µg/mL.

With `OB1OCc2ccc(-n3ccc4ccccc43)cc21`, the figures for the IC50 (in the experiment with L929; in experiment [1]) were more than 10 µg/mL and more than 5 µg/mL, respectively.

Turning to `OB1OCc2ccc(-n3cccc3Sc3ccccc3Cl)cc21`, the results for the IC50 (with L929; in experiment [1]) were more than 10 µg/mL and 2.89 µg/mL (≈ 8.46 µM), respectively.

Take `NCCCC(=O)c1ccn(-c2ccc3c(c2)B(O)OC3)c1`: the values for the IC50 (in the experiment with L929; in experiment [1]) were more than 10 µg/mL and 4.02 µg/mL (≈ 14.1 µM), respectively.

On to `Cc1cccc(C(=O)c2ccn(-c3ccc4c(c3)B(O)OC4)c2)c1`, for which the IC50 in the experiment on L929 was more than 10 µg/mL; in experiment [1], 0.09 µg/mL (≈ 0.284 µM).

In the case of `CCCNC(=O)c1cccn1-c1ccc2c(c1)B(O)OC2`, the IC50 in the experiment on L929 was more than 10 µg/mL; in experiment [1], 3.21 µg/mL (≈ 11.3 µM).

For the compound `Cc1ccc(C(=O)c2ccn(-c3ccc4c(c3)B(O)OC4)c2)cc1`, the IC50 with L929 was more than 10 µg/mL; in experiment [1], 0.08 µg/mL (≈ 0.252 µM).

`CC(=O)c1ccn(-c2ccc3c(c2)B(O)OC3)c1`: the figures for the IC50 (in the experiment on L929; in experiment [1]) were more than 10 µg/mL and 0.56 µg/mL (≈ 2.32 µM), respectively.

For `O=C(CCCN1C(=O)c2ccccc2C1=O)c1ccn(-c2ccc3c(c2)B(O)OC3)c1`, the IC50 in the experiment with L929 is more than 10 µg/mL; in experiment [1], 0.72 µg/mL (≈ 1.74 µM).

In the case of `O=C(c1ccn(-c2ccc3c(c2)B(O)OC3)c1)c1cccc2ccccc12`, the IC50 amounted to 5.59 µg/mL (≈ 15.8 µM) in the experiment on L929 and 0.4 µg/mL (≈ 1.13 µM) in experiment [1].

Consider `CCNC(=O)c1cccn1-c1ccc2c(c1)B(O)OC2`, for which the IC50 in the experiment with L929 is more than 10 µg/mL; in experiment [1], 1.85 µg/mL (≈ 6.85 µM).

`COc1cc(C(=O)c2ccn(-c3ccc4c(c3)B(O)OC4)c2)cc(OC)c1OC`: the IC50 is 1.15 µg/mL (≈ 2.92 µM) in the experiment on L929 and 0.16 µg/mL (≈ 0.407 µM) in experiment [1].

In the case of `O=C(c1ccccc1Cl)c1cccn1-c1ccc2c(c1)B(O)OC2`, the IC50 is more than 10 µg/mL in the experiment on L929 and 0.7 µg/mL (≈ 2.07 µM) in experiment [1].

For `O=C(c1ccccc1)c1ccn(-c2ccccc2)c1`, the IC50 in the experiment on L929 was more than 10 µg/mL; in experiment [1] it was more than 5 µg/mL.

For `NCc1ccc(C(=O)c2ccn(-c3ccc4c(c3)B(O)OC4)c2)cc1`, the IC50 in the experiment with L929 is more than 10 µg/mL; in experiment [1], 0.18 µg/mL (≈ 0.542 µM).

Turning to `O=C(c1ccn(-c2ccc3c(c2)B(O)OC3)c1)c1ccccc1Cl`, the results for the IC50 (in the experiment with L929; in experiment [1]) were more than 10 µg/mL and 0.28 µg/mL (≈ 0.829 µM), respectively.

For `COc1ccc(S(=O)(=O)c2cn(-c3ccc4c(c3)B(O)OC4)c3ccccc23)cc1`, the results for the IC50 (in the experiment on L929; in experiment [1]) were more than 10 µg/mL and more than 5 µg/mL, respectively.

Regarding `COc1ccc(CNC(=O)c2cccn2-c2ccc3c(c2)B(O)OC3)cc1`, the IC50 is more than 10 µg/mL in the experiment with L929 and 0.7 µg/mL (≈ 1.93 µM) in experiment [1].

On to `O=C(CCc1ccccc1)c1ccn(-c2ccc3c(c2)B(O)OC3)c1`, for which the IC50 in the experiment with L929 was more than 10 µg/mL; in experiment [1] it was 0.19 µg/mL (≈ 0.574 µM).

For `OB1OCc2ccc(-n3cc(Sc4ccc(O)cc4)c4ccccc43)cc21`, the values for the IC50 (in the experiment with L929; in experiment [1]) were more than 10 µg/mL and more than 5 µg/mL, respectively.

For `O=C(O)c1cccn1-c1ccc2c(c1)B(O)OC2`, the IC50 in the experiment on L929 was more than 10 µg/mL; in experiment [1], 0.13 µg/mL (≈ 0.535 µM).

For `OB1OCc2ccc(-n3cc(Sc4ccc(F)cc4)c4ccccc43)cc21`, the 50% inhibitory concentration (IC50) in the experiment with L929 was more than 10 µg/mL; in experiment [1], more than 5 µg/mL.

In the case of `O=C(c1ccn(-c2ccc3c(c2)B(O)OC3)c1)C1CCCCC1`, the results for the IC50 (in the experiment with L929; in experiment [1]) were more than 10 µg/mL and 0.13 µg/mL (≈ 0.42 µM), respectively.

Turning to `CCCCCC(=O)c1ccn(-c2ccc3c(c2)B(O)OC3)c1`, the IC50 was more than 10 µg/mL with L929 and 0.09 µg/mL (≈ 0.303 µM) in experiment [1].
